Measurements taken from ChEMBL document CHEMBL4325877, “Synthesis of novel benzbromarone derivatives designed to avoid metabolic activation” (Bioorg Med Chem Lett, 2018).

Assays:
Hepatocyte [1] = experiment: Cytotoxicity in hepatocytes isolated from CYP activator dexamethasone-treated C57BL/6J mouse at 5 uM after 18 hrs by LDH assay relative to control; assay type: ADME, cell-based
Procedure, shortened: (§1)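 Hepatocytes from mice pretreated with dexamethasone to induce CYP enzymes; compounds at 1 or 5 µM. Cytotoxicity read as LDH release after drug exposure (text gives 16 hr, legend 18 hr). Values are averages of duplicate experiments.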

[2] = Toxicity in liver microsomes isolated from CYP activator dexamethasone-treated Sprague-Dawley rat assessed as induction of mitochondrial permeability transition by measuring mitochondrial swelling at 50 uM measured after 30 mins in presence of NADPH; set-up: species or system Microsome; conditions: 0.5 h
Procedure, shortened: (§2)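 Compound (50 µM) incubated with dexamethasone-treated rat liver microsomes at 37 °C, with or without NADPH, for 30 min. Isolated mitochondrial fraction then added. Swelling followed as absorbance change at 540 nm over time, and area over the curve integrated as the MPT index. Mean ± SD, n = 3.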

[3] = Toxicity in liver microsomes isolated from CYP activator dexamethasone-treated Sprague-Dawley rat assessed as induction of mitochondrial permeability transition by measuring mitochondrial swelling at 50 uM measured after 30 mins in absence of NADPH; set-up: species or system Microsome; conditions: 0.5 h; procedure, shortened: as §2
[4] = molecular target: T1, Solute carrier family 22 member 12 (Homo sapiens, UniProt Q96S37); experiment: Inhibition of human URAT1 expressed in HEK293 cells assessed as inhibition of [14C]-urate uptake at 10 uM after 2 mins by beta-scintillation counting analysis; assay type: cell-based; conditions: hek293, 2 min
T1 sequence (Q96S37 whole entry): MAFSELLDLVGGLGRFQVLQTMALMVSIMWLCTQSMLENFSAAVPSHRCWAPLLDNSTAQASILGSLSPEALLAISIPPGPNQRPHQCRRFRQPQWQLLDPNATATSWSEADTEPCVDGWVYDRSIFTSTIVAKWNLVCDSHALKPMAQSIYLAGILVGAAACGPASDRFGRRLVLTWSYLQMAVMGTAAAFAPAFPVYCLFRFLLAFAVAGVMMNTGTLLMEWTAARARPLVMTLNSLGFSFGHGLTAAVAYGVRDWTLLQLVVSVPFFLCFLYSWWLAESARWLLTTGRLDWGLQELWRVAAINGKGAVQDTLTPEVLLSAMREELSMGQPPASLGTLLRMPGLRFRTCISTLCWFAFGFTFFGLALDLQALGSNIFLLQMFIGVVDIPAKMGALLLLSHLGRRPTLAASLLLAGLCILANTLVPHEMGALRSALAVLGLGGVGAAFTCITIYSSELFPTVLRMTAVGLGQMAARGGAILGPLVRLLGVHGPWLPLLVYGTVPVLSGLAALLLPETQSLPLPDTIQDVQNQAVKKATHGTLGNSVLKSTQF
Procedure, shortened: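 HEK cells overexpressing hURAT1; uric acid uptake measured in presence of compound at 10 µM. Uptake expressed as percent of vehicle control (0.5% DMSO, no inhibitor). Mean ± SD, n = 4.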

Hepatocyte [5] = experiment: Cytotoxicity in hepatocytes isolated from CYP activator dexamethasone-treated C57BL/6J mouse at 1 uM after 18 hrs by LDH assay relative to control; assay type: ADME, cell-based; procedure, shortened: as §1
URAT1 (SLC22A12) = molecular target: T2, URAT1 (SLC22A12) (Homo sapiens, UniProt Q96S37); experiment: Inhibition of human URAT1 expressed in HEK293 cells assessed as [14C]-urate uptake at 10 uM after 2 mins by beta-scintillation counting analysis relative to control; assay type: cell-based; set-up: scale not given: the % may be the effect or the level left; conditions: HEK293 cells expressing human URAT1, probe [14C]-urate, read-out: Activity
T2 sequence (Q96S37 whole entry): T1 sequence (Q96S37 whole entry)

Hepatocyte [6] = experiment: Cytotoxicity in hepatocytes isolated from CYP activator dexamethasone-treated C57BL/6J mouse after 18 hrs by LDH assay relative to control; assay type: ADME, cell-based; procedure, shortened: as §1

SMILES	Activity (Hepatocyte [1]) [%]	Activity [2]	Activity [3]	inhibition (INH) [4]	Activity (Hepatocyte [5]) [%]	activity at 2 min, 10 µM (URAT1 (SLC22A12)) [%]	Activity (Hepatocyte [6])
CCc1oc2ccccc2c1C(=O)c1cc(O)ccc1Br	< 16	Non-Toxic	Non-Toxic	Active			
CCc1oc2ccccc2c1C(=O)c1ccc(Br)c(O)c1Br	< 16	Non-Toxic	Non-Toxic	Active			
CCc1oc2ccccc2c1C(=O)c1ccc(Br)c(O)c1	< 16	Non-Toxic	Non-Toxic	Active			
CCc1oc2ccccc2c1C(=O)c1cccc(O)c1Br	< 16	Non-Toxic	Non-Toxic	Active			
CCc1oc2ccccc2c1C(=O)c1cc(O)c(Br)cc1Br	< 16	Non-Toxic	Non-Toxic	Active			
CCc1oc2ccccc2c1C(=O)c1cc(O)cc(Br)c1	< 16	Non-Toxic	Non-Toxic	Active			
CCc1oc2ccccc2c1C(=O)c1cc(Br)c(O)c(Br)c1 [BENZBROMARONE]	52	Toxic	Non-Toxic		27	< 10	Dose-dependent effect
